ASAP1 GAP inh: ASAP1 ArfGAP inhibition | Q9ULH1 | ASAP1-stimulated ARF1 GTP hydrolysis, GDP FP detection | inhibition, % at 16.5 µM | hit rate 0.19% among 360,000; in the data active means inhibition above about 25%;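 further: 0% = vehicle with enzyme and substrate and 100% = no enzyme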
Target sequence (Q9ULH1 325-724 limits assumed): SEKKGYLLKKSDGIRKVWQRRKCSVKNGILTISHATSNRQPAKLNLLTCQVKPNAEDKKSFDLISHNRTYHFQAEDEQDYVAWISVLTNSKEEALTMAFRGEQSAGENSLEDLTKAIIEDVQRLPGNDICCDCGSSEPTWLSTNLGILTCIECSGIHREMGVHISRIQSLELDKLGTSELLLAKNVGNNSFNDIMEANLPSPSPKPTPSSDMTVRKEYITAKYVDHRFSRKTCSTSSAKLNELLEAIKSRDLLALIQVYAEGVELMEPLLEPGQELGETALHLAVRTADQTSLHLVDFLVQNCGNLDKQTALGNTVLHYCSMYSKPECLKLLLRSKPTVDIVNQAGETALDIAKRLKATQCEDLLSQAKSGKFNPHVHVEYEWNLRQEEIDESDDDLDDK
PAFAH2 FP inh: PAFAH2 (human) inhibition | hit rate 0.99% among 340,000 | inhibition, % at 3.39 µM | recombinant PAFAH2, FP-rhodamine activity probe, fluorescence polarization | AID 492956 | Q99487;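 active means inhibition above the mean over all tested compounds plus 3 SD, cut at about 30% in these data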;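 further: inhibitors block probe labeling of enzyme so polarization drops; 0% = enzyme with DMSO and 100% = wells lacking PAFAH2 protein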
PAFAH1B2 inh: PAFAH1B2 (human) inhibition | P68402 | recombinant PAFAH1B2, FP-rhodamine activity probe, fluorescence polarization | inhibition, % at 3.39 µM | hit rate 1.2% among 340,000 | AID 492953;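 active means inhibition above the mean of all tested compounds plus 3 SD, cut at about 24% in these data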;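 further: 0% = enzyme with DMSO and 100% = wells lacking PAFAH1B2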
pPAFAH inh: inhibitors of human plasma PAF acetylhydrolase (pPAFAH); Q13093; recombinant pPAFAH, FP-rhodamine probe fluorescence polarization; inhibition, % at 3.39 µM; hit rate 1.5% among 330,000;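 active means inhibition above the mean inhibition across the screen plus 3 SD, cut at about 25% in these data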;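 further: inhibitors block binding of the rhodamine activity-based probe so polarization drops; 0% = enzyme with DMSO and 100% = wells lacking pPAFAH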
PAFAH1B3 inh: inhibitors of human PAFAH1B3; Q15102; recombinant PAFAH1B3, FP-rhodamine probe, fluorescence polarization; inhibition, % at 3.39 µM; hit rate 0.28% among 340,000; AID 492972;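 active means inhibition above the screen-wide average of all tested compounds plus 3 SD, cut at about 25% in these data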;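 further: 0% = enzyme with DMSO only and 100% = wells lacking PAFAH1B3 protein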
Target sequence (Q15102 whole entry, looked up): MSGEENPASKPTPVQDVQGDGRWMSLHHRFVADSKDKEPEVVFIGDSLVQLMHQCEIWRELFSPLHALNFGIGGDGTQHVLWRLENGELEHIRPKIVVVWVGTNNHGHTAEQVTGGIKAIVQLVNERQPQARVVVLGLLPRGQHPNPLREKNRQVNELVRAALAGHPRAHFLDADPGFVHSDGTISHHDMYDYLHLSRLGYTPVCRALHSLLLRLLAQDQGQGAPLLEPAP
ARFGAP1 inh: inhibits rat ARF GTPase activating protein 1; Arfgap1-stimulated ARF1 GTP hydrolysis, GDP FP detection; inhibition, % at 16.5 µM; hit rate 0.26% among 360,000; AID 651572;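 active means inhibition above a per-plate limit, mean inhibition of low control wells plus 3 SD, cut at about 25% in these data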;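 further: 0% = DMSO wells with enzyme and 100% = wells lacking Arfgap1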
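Replicates: Single well per compound | Assay system: Truncated rat Arfgap1 GAP domain | Control set: No-Arfgap1 wells (100%) versus DMSO full-reaction wells (0%) | Times: Enzyme reaction 120 min at 25 °C after 20 min preincubation | Reagent: Human ARF1(Δ1-17)-GTP substrate | Measured by: Tracer-displacement fluorescence polarization with EDTA stop, 620/688 nm | Measure: Percent inhibition of Arfgap1-stimulated GTP hydrolysis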
Active calls of the source: *; / = no result shown. Most compounds without a hit are left out; they make up all but 2.7% or so of the library.

SMILES	ASAP1 GAP inh	PAFAH2 FP inh	PAFAH1B2 inh	pPAFAH inh	PAFAH1B3 inh	ARFGAP1 inh
CC(=O)N1N=C(c2ccc3ccccc3c2)OC1(C)C	-4	3	0	4	-1	7
O=C(NCc1ccco1)c1ccccc1NS(=O)(=O)c1ccc(Br)s1	8	15	14	28*	8	5
CCN1C[C@@H]2[C@@H]3C(=O)N(Cc4ccccc4)C(=O)[C@@H]3[C@](CC)(C1=O)N2C(=O)c1ccc(Cl)cc1	7	/	/	/	/	2
Cc1csc(Nc2ccc(C(=O)O)cc2)n1	15	-2	-2	-2	-2	4
Cc1ccc(S(=O)(=O)N2[C@@H](c3ccc(Cl)cc3)C(C(=O)OC(C)(C)C)=CC[C@H]2c2ccc(Cl)c(Cl)c2)cc1	-5	/	/	/	/	2
C[C@H](CO)N1C[C@H](C)[C@@H](CN(C)S(=O)(=O)c2ccc(F)cc2)Oc2ccc(NC(=O)Nc3ccc(C(F)(F)F)cc3)cc2C1=O	20	-77	-55	-31	-80	6
Cc1ccc(C)c(CSc2nnc(C)c(=O)[nH]2)c1	8	-4	6	0	6	-3
CC(C)Oc1cc(C(=O)N2CCC(N3CCCCC3)CC2)ccc1Nc1nnc(Cl)c(Nc2ccccc2S(C)(=O)=O)n1	/	-3	2	/	7	/
CCCNC(=O)c1ccc2c(=O)c(O)c(-c3ccsc3)[nH]c2c1	/	-16	27*	15	38*	/
CC(Sc1ccc(S(=O)(=O)N2CCN(C)CC2)cn1)C(=O)NC1(C#N)CCCCC1 (stereo not drawn)	-17	6	31*	/	3	14
Cc1ccc(CCNC(=O)C2CCCN(S(=O)(=O)c3c(C)noc3C)C2)cc1 (stereo not drawn)	-1	6	27*	8	4	-14
Cc1ccc(NC(=O)C2(c3ccc([N+](=O)[O-])cc3)CCCC2)cc1	-6	10	25*	4	8	2
Cc1ccc(NC(=O)c2ncn(CCCN(C)CCc3ccccn3)n2)cc1C	-12	-9	7	/	4	0
Cc1ccc(S(=O)(=O)N2CCOCC2)cc1NC(=O)COc1ccccc1Cc1ccccc1	6	0	2	26*	1	2
CC(=O)N(c1ccc2oc(=O)sc2c1)S(=O)(=O)c1ccccc1	-3	7	12	4	6	-6
Cc1ccc(S(=O)(=O)n2cnc3ccccc32)cc1	-2	-4	1	-3	11	-4
Nc1ncc(Br)cc1S(=O)(=O)Nc1cc(C(F)(F)F)cc(C(F)(F)F)c1	20	3	26*	13	6	10
NCCCC[C@H]1NC(=O)[C@H](CCC(=O)O)NC(=O)c2cc([N+](=O)[O-])cc(I)c2OCC[C@@H](C(N)=O)NC1=O	/	/	/	33*	/	/
O=C(O)c1cccc(Cn2c(Cl)c(/C=N/Nc3ccccc3)sc2=O)c1	/	13	-1	27*	10	/
Cc1ccc(-n2c(-c3ccco3)n[nH]c2=S)cc1	-9	2	0	-1	0	-3
Cn1c(CCN2CCN(c3ccccn3)CC2)nc2cc(NS(=O)(=O)c3ccc(Cl)cc3)ccc21	-2	1	26*	14	0	3
CCN(CC)C(=O)[C@H]1C[C@@H]2[C@H](C[C@@H](c3ccccc3)[C@H]1C)N(c1ccc(F)cc1)C(=O)N2C/C=C(\C)CCC=C(C)C	-8	/	/	/	/	4
Cc1ccc(Cl)cc1NC(=O)OCCN(C)C(=O)Nc1cc(Cl)ccc1C	-2	/	/	/	/	15
N#C/C(=N\Nc1ccc(Cl)cc1)C(=O)c1ccsc1	7	19	9	33*	9	-1
COC(=O)c1cc2c(c3c4cc(OC)ccc4n(S(=O)(=O)c4ccc(F)cc4)c13)C(=O)N(C)C2	-15	/	/	/	/	14
SMILES	ASAP1 GAP inh	PAFAH2 FP inh	PAFAH1B2 inh	pPAFAH inh	PAFAH1B3 inh	ARFGAP1 inh
CSc1cccc(NC(=O)/C=C/c2ccco2)c1	-14	0	-2	25*	-4	4
O=C(COC(=O)C1CC2C=CC1C2)NCc1ccc(F)cc1 (stereo not drawn)	-13	22	3	10	2	9
COC(=O)C1=C(C)N(C)C(=NCc2ccc(OC)cc2)NC1c1cccc(C(F)(F)F)c1 (stereo not drawn)	-1	/	/	/	/	5
O=C(COC(=O)c1cccc(Cl)c1)NCc1ccccc1	0	20	2	14	5	6
O=C(CSc1nnc(SCc2ccccc2)s1)N/N=C/C=C\c1ccco1	7	27	3	28*	3	-3
COC(=O)[C@@H](Cc1ccccc1)NC(=O)[C@H]1O[C@@H](n2cnc3c(=O)[nH]c(N)nc32)[C@H](O)[C@@H]1O	14	/	/	/	/	-1
COc1cc(NS(=O)(=O)c2cc3c(cc2C)NC(=O)CO3)cc(OC)c1	4	-2	3	5	1	-2
Nc1c(C(=O)NC2CCCC2)c2nc3ccccc3nc2n1N	-2	-1	3	25*	0	1
COc1ccc2c(c1)c1ccc3c(c1n2C)C(=O)C=CC3=O	4	36*	45*	/	31*	2
Cc1[nH]n2c(=O)c3c(nc2c1-c1cccc2ccccc12)CCC3	-3	10	-1	6	4	8
O=C(NC1CC1)c1cccc(NC(=O)C2CCCCC2)c1	-9	-3	6	/	3	-2
COC(=O)CSc1nnc2n(C3CCCCC3)c(=O)c3c4c(sc3n12)CCCC4	-4	4	9	5	8	14
S=C1Nc2ccccc2CS1	1	/	/	/	/	-5
Cc1ccc(Nc2nc(-c3c(C)nc4ccccn34)cs2)cc1	16	7	6	28*	9	14
O=[N+]([O-])c1cc(C(F)(F)F)ccc1Sc1nccn1Cc1ccccc1	-2	3	70*	7	9	-19
CC(C)(C)c1ccc(-n2ncc3c2CCCC3NC(=O)CCN2CCCCC2=O)cc1 (stereo not drawn)	-18	26	2	64*	9	4
COc1ccc2c(-c3ccccc3)cc(SCC(=O)N(C)C)nc2c1	3	5	-1	33*	5	-1
CCCCCCCCCCCCCC(=O)NO	7	13	5	/	24	-1
CN(C)c1ccc(C(=O)OCC(=O)Nc2cccc(S(=O)(=O)N3CCCC3)c2)cc1	7	86*	5	27*	3	7
COc1cccc(-n2c(CNc3ccc(F)cc3)nnc2SCC(N)=O)c1	-2	2	26*	3	2	-7
N#CC1(C#N)CC(C=O)=C(N)C1(C#N)CC(=O)C12CC3CC(CC(C3)C1)C2 (stereo not drawn)	14	21	31*	11	-2	4
CCN(CC)S(=O)(=O)c1cccc(NC(=O)COC(=O)C2COc3ccccc3O2)c1 (stereo not drawn)	-14	2	4	10	0	-1
CCN(CC)S(=O)(=O)c1ccc(NC(=O)COC(=O)c2ccc(NC(=O)CC#N)cc2)cc1	0	-7	-8	26*	6	11
COC(=O)[C@]12C[C@H](CC(=O)NCCC(C)C)C(=O)N(Cc3ccc4c(c3)OCO4)C1=C[C@H](C(C)(C)C)O[C@@H]2C	-13	/	/	/	/	-1
